# TAAR1 agonist – human TAAR1 agonism | CHO RD-HGA16 TAAR1, Fluo-8 calcium fluorescence; vehicle wells 0%, saturating PEA agonist 100% | 360,000 tested, 0.99% active | activation, % at 3 µM | AID 624467 | Q96RJ0;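 active means activation above the mean activation of all test compounds in the run plus 3 SD, cut at about 38% in these data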
#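 Repeats: no replicates (n 1) | Material: CHO-derived RD-HGA16 cells with stable Gα16 and human TAAR1 | Technique: Kinetic Fluo-8 calcium fluorescence | Schedule: 17-24 h seeding, 75 min 37 °C dye, 30 min RT | Evaluation: % activation from peak over basal fluorescence ratio, DMSO-to-PEA scaled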
# TAAR1 antag – antagonists of human TAAR1 | inhibition, % at 3 µM | Q96RJ0 | 360,000 tested, 1.5% active | CHO RD-HGA16 TAAR1, Fluo-8 calcium fluorescence, antagonist;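 active means inhibition above a per-plate cutoff, the mean inhibition of test compounds on that plate plus 3 SD, cut at about 49% in these data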
#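 Test system: CHO RD-HGA16 cells bearing hTAAR1 | Reagent: β-PEA, EC80 | Compound dosing: 3 µM, single point | Schedule: Dye loading 75 min at 37 °C, then 30 min room temperature | Signal: Calcium fluorescence with Fluo-8 | Evaluation: Percent inhibition of PEA-evoked calcium signal, max/basal emission ratio | Control set: DMSO-only wells and EC80 β-PEA-stimulated wells | Repeats: Singlicate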
# V1aR counter – counter-screen for oxytocin receptor agonists: human V1a receptor agonists | AID 2797 | activation, % at 3 µM | 320,000 tested, 0.25% active | P37288 | CHO-V1R cells, Fluo-8 calcium fluorescence, agonist mode; 0% DMSO, 100% 3 nM vasopressin;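 active means activation above the mean activation of all tested compounds plus 3 SD, per screening run, cut at about 20% in these data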;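 further: signal is peak over basal fluorescence ratio across a 100 second FLIPR read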
# Target sequence (P37288 whole entry, looked up): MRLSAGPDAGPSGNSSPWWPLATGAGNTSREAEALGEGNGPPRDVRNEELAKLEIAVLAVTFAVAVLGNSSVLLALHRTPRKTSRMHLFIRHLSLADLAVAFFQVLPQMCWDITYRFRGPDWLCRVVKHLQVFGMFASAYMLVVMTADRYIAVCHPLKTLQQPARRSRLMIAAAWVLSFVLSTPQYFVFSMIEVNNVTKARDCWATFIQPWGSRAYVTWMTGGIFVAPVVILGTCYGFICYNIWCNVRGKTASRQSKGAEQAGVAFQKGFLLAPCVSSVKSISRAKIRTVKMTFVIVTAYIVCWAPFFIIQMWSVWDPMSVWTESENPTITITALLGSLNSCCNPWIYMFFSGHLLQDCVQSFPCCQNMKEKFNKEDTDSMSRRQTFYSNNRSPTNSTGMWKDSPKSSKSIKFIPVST
# OXTR potentiate – potentiators of human oxytocin receptor. activation, % at 3 µM. CHO-OTR cells, Fluo-8 calcium fluorescence, potentiator mode; 0% = oxytocin EC15, 100% = EC100. 320,000 tested, 0.061% active. AID 2445;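 active means activation above that plate's cutoff, the mean activation of tested compounds plus 3 SD, cut at about 6.6% in these data, passing the limit was not always enough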
#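 Replication – single well per compound, singlicate · Assay system – CHO cell line stably expressing human OTR · Timing – 6 min pre-incubation, 100 s read · Measure – normalized max/min fluorescence ratio, % activation · Doses – 3.0 µM, one dose · Detection – Fluo-8 calcium dye fluorescence · Probe or stimulus – oxytocin near EC15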
# OXTR agonist – activates the human oxytocin receptor. CHO-OTR cells, Fluo-8 calcium fluorescence; normalized: DMSO 0%, oxytocin 100%. 320,000 tested, 0.32% active. activation, % at 3 µM. P30559;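 active means activation above the mean of all tested compounds plus 3 SD, cutoff set per screening run, cut at about 20% in these data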;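 further: peak over basal fluorescence ratio from a 100 s FLIPR kinetic read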
# TAAR1 nonsel count – nonselective antagonism, TAAR1 counter-screen; counterscreen cell line, calcium fluorescence, antagonist mode; shares compounds with TAAR1 antag; inhibition, % at 3 µM; 2,400 tested, 77% active; in the data active means inhibition above about 22%;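 further: CHO-Ga16 host cells stimulated with ATP at an EC80 level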
# TAAR1 antag conf – confirmation of human TAAR1 antagonists | shares compounds with TAAR1 antag | 2,400 tested, 40% active | TAAR1-expressing cells, fluorescence antagonist read-out | AID 651785 | inhibition, % at 3 µM; in the data active means inhibition above about 49%;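 further: CHO-Ga16 host cells challenged with agonist PEA near its EC80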
# Ga16 nonsel ag – nonselective Ga16 agonism, counter-screen | 2,400 tested, 18% active | AID 651953 | shares compounds with TAAR1 antag | activation, % at 3 µM | Ga16-expressing cells, calcium fluorescence, agonist counterscreen; in the data active means activation above about 12%
# TAAR1 ag count – activates human TAAR1 in antagonist counter-screen. shares compounds with TAAR1 antag. hTAAR1 cell line, fluorescence activation, agonist mode. activation, % at 3 µM. 2,400 tested, 2% active. AID 651955; in the data active means activation above about 37%;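 further: CHO cells stably expressing TAAR1 with calcium dye readout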
# Numbers stand for hits; . = inactive; / = not tested or not shown. This is a sample that favours compounds with a hit; in the whole collection about 2.3% have one here.
SMILES,TAAR1 agonist,TAAR1 antag,V1aR counter,OXTR potentiate,OXTR agonist,TAAR1 nonsel count,TAAR1 antag conf,Ga16 nonsel ag,TAAR1 ag count
NC(=O)c1ccsc1NC(=O)COC(=O)Cc1c[nH]c2ccccc12,.,66,.,.,.,47,56,17,.
C(=N\Nc1nc(-c2cccnc2)nc2ccccc12)/c1ccccc1,.,.,.,.,.,/,/,/,/
CNC(=S)NNC(=O)c1cc(C(C)(C)C)nn1Cc1ccc(F)cc1,.,.,.,.,.,/,/,/,/
O=C(CSC1=NS(=O)(=O)c2cc(F)ccc2N1)Nc1ccccc1,.,.,.,.,.,/,/,/,/
Cc1ccc(S(=O)(=O)N2[C@@H](c3ccc(Cl)cc3)C(C(=O)O)=CC[C@H]2c2cccc(Cl)c2)cc1,.,.,.,.,.,/,/,/,/
COC(=O)c1ccc2c(=O)n(CCCCCC(=O)N3CCN(c4ccccc4)CC3)c(=O)[nH]c2c1,.,74,.,.,.,58,72,14,.
O=C(N[C@H](C(=O)N1CCC[C@H]1C(=O)NCCc1ccccc1Cl)c1ccccc1)c1ccc(Cl)c(Cl)c1,.,.,/,/,/,/,/,/,/
NC(=O)CN1C(=O)NC2(CCOc3ccccc32)C1=O (configuration not stated),.,.,.,.,.,/,/,/,/
COc1ccc(N(C)S(=O)(=O)c2cccc(C(=O)Nc3ccc(OC)nc3)c2)cc1,.,62,.,.,.,31,.,.,.
COCCOC(=O)c1c(C)oc2ccc(OC(=O)c3c(OC)cccc3OC)cc12,.,51,.,.,.,32,.,.,.
CN(C)S(=O)(=O)c1ccc(C(=O)Nc2nc(-c3cccs3)cs2)cc1,.,53.8,.,.,.,32.6,.,11.8,.
Cc1[nH]nc2ncc(C(=O)c3cc(F)ccc3O)cc12,.,.,.,.,.,/,/,/,/
Cn1c(N)c(C(=O)COC(=O)C2(c3cccc(F)c3)CCCC2)c(=O)n(C)c1=O,.,63,.,.,.,32,51,.,.
CC1=C(CC[C@@H](C)CO)OC2CC3C4CCC5CC(O)CCC5(C)C4CC(=O)C3(C)C12 (some centres not stated),.,76.4,.,.,.,29.4,52.4,.,.
Cc1ccc(OCC(=O)NNc2c3ccccc3nc3ccccc23)cc1,.,70,.,.,.,33,49,.,.
Cc1cc(N2CCC(C)CC2)c(F)cc1[N+](=O)[O-],.,.,.,.,.,/,/,/,/
CCn1c(N2CCN(S(=O)(=O)c3ccc(F)cc3)CC2)nc2ccccc21,.,.,.,.,.,/,/,/,/
COc1ccc(-c2coc3c(C(=O)Nc4ccc(OC)nc4)cccc23)c(C)c1,.,.,/,/,/,/,/,/,/
COc1ccc(SCC(=O)c2cc(C)c(OC(=S)N(C)C)c(C)c2)cc1,.,74,.,.,.,31,.,.,.
OCC(CCc1c[nH]c2ccccc12)c1c[nH]c2ccccc12 (configuration not stated),.,53,/,/,/,24,.,.,.
Cc1cc(C(=O)CSc2ccc(F)cc2)cc(C)c1OC(=S)N(C)C,.,78,.,.,.,34,60,.,.
COc1cc(CNC(=O)c2cc(-c3ccc(OC)cc3C)n[nH]2)cc(OC)c1,.,.,/,/,/,/,/,/,/
O=C(NCc1ccc(F)cc1)C(c1ccccc1)N(C(=O)c1csnn1)c1ccccc1 (configuration not stated),.,59,.,.,.,29,59,19,.
COc1cccc(CN(CCC(=O)O)Cc2cccc(OC)c2)c1,.,.,/,/,/,/,/,/,/
